Experimental data from different studies.
Protocols differ between the studies behind these lines.
Target: cAMP-dependent protein kinase catalytic subunit alpha (PRKACA, Homo sapiens, UniProt P17612)

Compound	read-out	action	method	concentration	endpoint	value
CN(c1nccc(-c2cnn3ncccc23)n1)C1CC1	cell-free assay	–	–	1 µM	remaining signal	100%
CS(=O)(=O)N1CCCC(NC(=O)[C@H](CCC2CCCCC2)NC(=O)c2ccc(CNC(=O)c3cnc4ccccn34)cc2)C1 (some centres unmarked)	cell-free assay	–	competition with immobilised ligand	0.1 µM	remaining binding	100%
CS(=O)(=O)Nc1cccc(-c2csc(NC(=O)CSc3nc4nccnc4c(=O)n3CCc3ccccc3)n2)c1	enzyme activity	inhibitor	–	10 µM	inhibition	5%
Cn1c2c(c3ccc(Cl)c(Cl)c31)C(C#N)C1(CCCC1)NC2=O (centres unmarked)	thermal stability	–	DSF	10 µM	ΔTm	-0.6 °C
CNc1cccc2cc(C(=O)Nc3ccc(C(=O)O)cc3)c(=O)[nH]c12	enzyme activity	inhibitor	–	10 µM	inhibition	-8.1%
CSc1nc(C)c(-c2ccnc(Nc3ccc(N4CCOCC4)cc3)c2)[nH]1	enzyme activity	inhibitor	–	10 µM	inhibition	5%
CCN(CC)CCNC(=O)c1c(C)[nH]c(/C=C2\C(=O)Nc3ccc(F)cc32)c1C	enzyme activity	inhibitor	–	10 µM	inhibition	59%
O=C1NC(=O)c2cc(Nc3ccc(F)cc3)c(Nc3ccc(F)cc3)cc21	cell-free assay	inhibitor	–	0.5 µM	remaining signal	94.5%
Cn1c2c(Cl)c(Cl)ccc2c2cc(N)[nH]c(=O)c21	thermal stability	–	DSF	10 µM	ΔTm	0.1 °C
Nc1nc(Nc2ccccc2)sc1C(=O)c1c(F)cccc1F	enzyme activity	inhibitor	–	10 µM	remaining activity	90%
CN(c1ncccc1CNc1nc(Nc2ccc3c(c2)CC(=O)N3)ncc1C(F)(F)F)S(C)(=O)=O	enzyme activity	inhibitor	–	1 µM	inhibition	78.4%
Cn1cnc(Br)c1C1=CN(c2ncnc3[nH]cnc23)CCS1	enzyme activity	inhibitor	radiometric	50 nM	inhibition	21.5%
Cn1c2c(c3ccc(Cl)c(Cl)c31)C(C#N)C1(CCNCC1)NC2=O (racemic)	thermal stability	–	DSF	10 µM	ΔTm	3.3 °C
Cc1cc(NC(=O)c2cccc3cc(-c4cccc5[nH]nc(N)c45)ccc23)ccc1F	enzyme activity	inhibitor	–	0.1 µM	activity vs control	100%
O=C(Nc1cnn(-c2csc(C(=O)NC3COC3)c2)c1)Nc1c(F)cccc1Cl	enzyme activity	inhibitor	–	5 µM	remaining activity	108%
COc1cc2ncnc(Nc3ccc(Oc4ccccc4)c(C)c3C)c2cc1OC	enzyme activity	inhibitor	–	1 µM	inhibition	4%
CC(C)(C)c1nc(-c2cccc(NS(=O)(=O)c3c(F)cccc3F)c2F)c(-c2ccnc(N)n2)s1	enzyme activity	inhibitor	radiometric	1 µM	remaining activity	95%
C[C@@H](N)[C@H]1CC[C@H](C(=O)Nc2ccncc2)CC1	cell-free assay	inhibitor	–	0.5 µM	remaining signal	97.8%
Oc1cccc(-c2nc(N3CCOCC3)c3oc4ncccc4c3n2)c1	enzyme activity	inhibitor	–	10 µM	remaining activity	100%
CN(C)CCCn1cc(C2=C(c3c[nH]c4ccccc34)C(=O)NC2=O)c2ccccc21	cell-free assay	–	–	0.5 µM	remaining signal	72%
FC(F)(F)Oc1cccc(-c2cnc3ccc(-c4ccncc4)nn23)c1	enzyme activity	inhibitor	radiometric	5 µM	activity vs control	106%

Compound	read-out	action	method	concentration	endpoint	value
Nc1ncnc2occ(-c3ccc(NC(=O)Nc4cc(C(F)(F)F)ccc4F)cc3)c12	enzyme activity	inhibitor	–	20 µM	remaining activity	12%
CN(C)C1CCN(CC#Cc2nn(C3CCCC3)c3nc(NCc4ccccc4)ncc23)C1 (centres unmarked)	enzyme activity	inhibitor	FRET	0.1 µM	inhibition	3%
O=C(NCCCC1CCCCC1)c1ccc(CNC(=O)c2cnn(-c3ccccc3)c2C(F)(F)F)cc1	cell-free assay	–	competition with immobilised ligand	0.1 µM	remaining binding	100%
CC(C)c1ccc(NC(=O)c2cccs2)c(-c2nc3ccccc3[nH]c2=O)c1	enzyme activity	inhibitor	–	1 µM	activity vs control	108%
COc1cc(Nc2cnc(C#N)c(O[C@H](C)CN(C)C)n2)ncc1-c1cnn(C)c1	enzyme activity	inhibitor	radiometric	1 µM	remaining activity	104%
CN1CC(Oc2cnc(C#N)cc2-c2ccn3nc(NC(=O)C4CC4)cc3c2)C1	enzyme activity	inhibitor	–	1 µM	inhibition	7%
NS(=O)(=O)c1cc(NC(=O)Cc2ccccc2)ccc1Oc1cccc(Cl)c1	cell-free assay	–	competition with immobilised ligand	1 µM	remaining binding	94%
Cc1ccc(C(=O)Nc2ccc(CN3CCN(C)CC3)c(C(F)(F)F)c2)cc1C#Cc1cnc2cccnn12	enzyme activity	inhibitor	–	23.5 nM	remaining activity	53%
CC(C)(C)C(=O)c1sc(NC2CCCCC2)nc1N	enzyme activity	inhibitor	–	10 µM	remaining activity	106%
Cc1cnc(NC2CCOCC2)nc1-n1cnc(C(=O)NC(CN)c2cc(F)cc(Cl)c2)c1 (centres unmarked)	enzyme activity	inhibitor	radiometric	1 µM	remaining activity	45%
CN(C)CC#Cc1ccc(OCCCc2sc(N3CCc4cccc(C(=O)Nc5nc6ccccc6s5)c4C3)nc2C(=O)O)c(F)c1	cell-free assay	–	competition with immobilised ligand	1 µM	remaining binding	89%
CC1(C)NC(=O)c2[nH]c3c(Cl)c(Cl)ccc3c2C1C#N (centres unmarked)	thermal stability	–	DSF	10 µM	ΔTm	1 °C
CC(=O)C1=C(C)N(c2cccc(C(F)(F)F)c2)C(=O)N[C@@H]1c1ccc(C#N)nc1	cell-free assay	–	competition with immobilised ligand	1 µM	remaining binding	92.3%
Cn1c2c(Cl)c(Cl)ccc2c2cc[nH]c(=O)c21	thermal stability	–	DSF	10 µM	ΔTm	0.8 °C
CCCOc1ccc([C@H]2[C@H](C(=O)O)[C@@H](c3ccc4c(c3)OCO4)CN2CC(=O)Nc2c(CC)cccc2CC)cc1	cell-free assay	–	competition with immobilised ligand	1 µM	remaining binding	100%
N[C@@H]1CCN(c2nccc(-c3cnn4ncccc34)n2)C1	cell-free assay	–	–	1 µM	remaining signal	96%
CCCCN(CCCC)C(=O)CN1C[C@H](c2cc(OC)c3c(c2)OCO3)[C@@H](C(=O)O)[C@@H]1CC(C)(C)CCC	cell-free assay	–	competition with immobilised ligand	1 µM	remaining binding	100%
COc1cc(Cl)c(C(=O)N[C@@H](CN[C@H]2CC[C@@H](N)CC2)Cc2ccc(C#N)cc2)cc1-c1ccc(CN[C@H](C)c2ccc(C)cc2)o1	enzyme activity	inhibitor	–	1 µM	remaining activity	106%
CC1=C(C#N)C(c2ccc3c(c2)c(NC(=O)c2ccccc2C)nn3C)C(C#N)=C(C)N1	cell-free assay	–	competition with immobilised ligand	1 µM	remaining binding	77%
Cc1ccc(Nc2nccc(N(C)c3ccc4c(C)n(C)nc4c3)n2)cc1S(N)(=O)=O	enzyme activity	inhibitor	–	10 µM	inhibition	19%
